Only some compounds are listed: those with a hit (about 2.2% of all), similar ones and a draw of the others.
CHRM1 antagonist – human M1 muscarinic receptor antagonists, primary screen, CHO-K1 cells, Fluo-8 calcium fluorescence, 1536-well | Muscarinic acetylcholine receptor M1 (Homo sapiens), P11229 | inhibition, % at 3 µM | hit rate 1.3% among 360,000 | AID 588852, 2011 | CHO-K1 hM1, ACh EC80 antagonist;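 active = percent inhibition above its own plate's cutoff, namely the mean of that plate's compound wells plus 3 SD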;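 note: peak over basal fluorescence ratio during 140 s after agonist addition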
CHRM1 PAM – human M1 muscarinic receptor positive allosteric modulators, primary screen, CHO-K1 cells, Fluo-8 calcium fluorescence, 1536-well; AID 588819, 2011; activation, % at 3 µM; Muscarinic acetylcholine receptor M1 (Homo sapiens), P11229; CHO-K1 hM1, ACh EC20; 0% = ACh EC20, 100% = maximal ACh; hit rate 0.088% among 360,000; in the data active = activation above about 19%, passing the limit was not always enough
M5 ag – human M5 muscarinic receptor agonists, primary screen, CHO-K1 cells, Fluo-8 calcium fluorescence; Muscarinic acetylcholine receptor M5 (Homo sapiens), P08912; CHO-K1 hM5 cells; 0% DMSO wells, 100% maximal acetylcholine response; activation, % at 3 µM; hit rate 0.19% among 360,000; AID 624037, 2012;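 active = activation above the run's mean over test compounds plus 3 SD, cut at about 23% in these data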;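 note: signal is peak over basal fluorescence ratio across the kinetic read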
Target sequence (P08912 whole entry, looked up): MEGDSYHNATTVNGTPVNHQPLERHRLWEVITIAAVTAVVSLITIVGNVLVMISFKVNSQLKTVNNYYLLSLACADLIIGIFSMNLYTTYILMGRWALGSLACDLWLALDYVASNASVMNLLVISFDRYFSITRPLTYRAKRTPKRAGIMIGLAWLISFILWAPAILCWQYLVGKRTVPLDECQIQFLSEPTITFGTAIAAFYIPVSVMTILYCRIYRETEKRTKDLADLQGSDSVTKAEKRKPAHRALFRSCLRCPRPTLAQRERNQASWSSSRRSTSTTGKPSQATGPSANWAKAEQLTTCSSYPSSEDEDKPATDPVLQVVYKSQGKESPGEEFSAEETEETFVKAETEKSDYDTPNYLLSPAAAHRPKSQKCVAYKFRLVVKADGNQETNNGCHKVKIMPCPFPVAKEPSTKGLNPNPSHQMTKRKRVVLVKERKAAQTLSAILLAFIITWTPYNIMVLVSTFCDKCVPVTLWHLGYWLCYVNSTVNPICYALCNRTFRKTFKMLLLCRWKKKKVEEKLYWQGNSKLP
CHRM1 agonist – human M1 muscarinic receptor agonists, primary screen, Fluo-8 calcium fluorescence, CHO-K1 cells, HTS; Muscarinic acetylcholine receptor M1 (Homo sapiens), P11229; CHO-K1 hM1, agonist mode; 0% DMSO, 100% acetylcholine EC100; activation, % at 3 µM; hit rate 0.33% among 360,000;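 active = activation above the run's mean compound activation plus 3 SD, cut at about 16% in these data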;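 note: peak over basal fluorescence ratio within a 140 s kinetic read after compound addition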
M5 PAM – human M5 muscarinic receptor positive allosteric modulators, primary screen, CHO-K1 cells, Fluo-8 calcium fluorescence. Muscarinic acetylcholine receptor M5 (Homo sapiens), P08912. CHO-K1 hM5, ACh EC20 PAM; 0% = ACh EC20, 100% = ACh EC100. hit rate 0.3% among 360,000. activation, % at 3 µM;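 active = activation above the run cutoff, the mean activation of all test compounds plus 3 SD, cut at about 18% in these data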
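Assay system – human M5 receptor in CHO-K1 cells · Read-out – % activation, ACh-normalized · Technique – Fluo-8 calcium fluorescence · Dosing – single-point, 3 µM nominal · Incubation – Fluo-8 loading 80 min at 37 °C plus 30 min room temperature · Repeats – singlicate, one well per test compound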
CHRM5 antagonist – human M5 muscarinic receptor antagonists, primary screen, CHO cells, Fluo-8 calcium fluorescence | CHO-hM5 cells, ACh EC80 | inhibition, % at 3 µM | hit rate 0.59% among 360,000;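 active = inhibition above a per-plate cutoff, the mean of that plate's test compounds plus 3 SD, cut at about 27% in these data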
Hits are given with their value.

Screening COc1ccc(C(=O)C[n+]2ccc3c(c2)nc(-c2ccccc2)n3C)cc1 returned CHRM1 antagonist 56.8, CHRM1 PAM inactive, M5 ag inactive, CHRM1 agonist inactive, M5 PAM inactive and CHRM5 antagonist inactive.
`Cc1cccc(N2CCN(C(=S)NCCc3ccccc3)CC2)c1C` gave CHRM1 antagonist inactive, CHRM1 PAM inactive, M5 ag inactive, CHRM1 agonist inactive, M5 PAM inactive and CHRM5 antagonist inactive.
For Cc1ccc(NC(=O)CSc2nn(-c3ccccc3)c(=S)s2)cc1S(=O)(=O)N(C)C the results were CHRM1 antagonist 25, CHRM1 PAM inactive, M5 ag inactive, CHRM1 agonist inactive, M5 PAM inactive and CHRM5 antagonist 30.
N#Cc1ccccc1Cn1cc(/C=C/[N+](=O)[O-])c2ccccc21 was read as CHRM1 antagonist 50, CHRM1 PAM inactive, M5 ag inactive, CHRM1 agonist inactive, M5 PAM inactive and CHRM5 antagonist 50.
For O=C(O)CSc1nc2ccccc2c(=O)[nH]1 the results were CHRM1 antagonist inactive, CHRM1 PAM inactive, M5 ag inactive, CHRM1 agonist inactive, M5 PAM 24.1 and CHRM5 antagonist inactive.
For CCc1ccc(NC2=NCC(c3ccccc3)S2)cc1 (stereo unspecified) the results were CHRM1 antagonist inactive, CHRM1 PAM inactive, M5 ag inactive, CHRM1 agonist inactive, M5 PAM inactive and CHRM5 antagonist inactive.
CCOC(=O)C1(CCCc2ccccc2)CCN(C2CCN(C(C)=O)CC2)CC1 was read as CHRM1 antagonist inactive, CHRM1 PAM inactive, M5 ag inactive, CHRM1 agonist inactive, M5 PAM inactive and CHRM5 antagonist 30.1.
CCc1ccc(/C=N/Nc2ncnc3nc[nH]c23)cc1 was read as CHRM1 antagonist inactive, CHRM1 PAM inactive, M5 ag inactive, CHRM1 agonist inactive, M5 PAM inactive and CHRM5 antagonist inactive.
`CN1CCN(C(c2ccccc2)c2ccc(Cl)cc2)CC1` (stereo unspecified) gave CHRM1 antagonist inactive, CHRM1 PAM inactive, M5 ag inactive, CHRM1 agonist inactive, M5 PAM inactive and CHRM5 antagonist inactive.
Screening CCOC(=O)Nc1ccc2c(c1)N(C(=O)CN(CC)CC)c1ccccc1CC2 returned CHRM1 antagonist inactive, CHRM1 PAM inactive, M5 ag inactive, CHRM1 agonist inactive, M5 PAM inactive and CHRM5 antagonist inactive.
For CN(CC(=O)Nc1ccccc1Cl)C(=O)c1ccc(-c2cccc(C(F)(F)F)c2)o1 the results were CHRM1 antagonist inactive, CHRM1 PAM inactive, M5 ag inactive, CHRM1 agonist inactive, M5 PAM inactive and CHRM5 antagonist inactive.
Screening CC(C)c1ccc(OCCCCN2CCCCC2)cc1 returned CHRM1 antagonist 60, CHRM1 PAM inactive, M5 ag inactive, CHRM1 agonist inactive, M5 PAM inactive and CHRM5 antagonist inactive.
For CCC1(c2ccccc2)NC(=O)N(CC(=O)N2CCc3ccccc32)C1=O (stereo unspecified) the results were CHRM1 antagonist inactive, CHRM1 PAM inactive, M5 ag inactive, CHRM1 agonist inactive, M5 PAM inactive and CHRM5 antagonist inactive.
COc1ccc(-c2cc(C(=O)N3CCN(c4ccccc4O)CC3)c3ccccc3n2)cc1OC was read as CHRM1 antagonist 46, CHRM1 PAM inactive, M5 ag inactive, CHRM1 agonist inactive, M5 PAM inactive and CHRM5 antagonist 28.
`CCn1c(CCCOc2ccc(Cl)cc2Cl)n[nH]c1=S` gave CHRM1 antagonist inactive, CHRM1 PAM inactive, M5 ag inactive, CHRM1 agonist inactive, M5 PAM inactive and CHRM5 antagonist inactive.
`COc1ccc(C(=O)NC(C)c2cnn(-c3ccccn3)c2C)o1` (stereo unspecified) gave CHRM1 antagonist inactive, CHRM1 PAM inactive, M5 ag inactive, CHRM1 agonist inactive, M5 PAM inactive and CHRM5 antagonist inactive.
Screening O=C(NN1C(=O)/C(=C/c2ccc(O)cc2)SC1=S)c1ccccc1O returned CHRM1 antagonist inactive, CHRM1 PAM inactive, M5 ag inactive, CHRM1 agonist inactive, M5 PAM inactive and CHRM5 antagonist inactive.
`O=C(C1CCN(S(=O)(=O)c2cccc3nsnc23)CC1)N1CCn2c1nc1ccccc12` gave CHRM1 antagonist inactive, CHRM1 PAM inactive, M5 ag inactive, CHRM1 agonist 17, M5 PAM inactive and CHRM5 antagonist inactive.
`COc1cccc(NC(=O)CN(C)C(=O)Cn2cnc3ccccc3c2=O)c1` gave CHRM1 antagonist inactive, CHRM1 PAM inactive, M5 ag inactive, CHRM1 agonist inactive, M5 PAM inactive and CHRM5 antagonist 100.
For CC(C)(C)c1ccc(C(=O)NC(=S)NNC(=O)c2cccs2)cc1 the results were CHRM1 antagonist 27, CHRM1 PAM inactive, M5 ag 46, CHRM1 agonist 92, M5 PAM inactive and CHRM5 antagonist inactive.
For COc1cc(Br)cc(/C=N/NC(=O)Cc2ccc(C(F)(F)F)cc2[N+](=O)[O-])c1O the results were CHRM1 antagonist inactive, CHRM1 PAM inactive, M5 ag inactive, CHRM1 agonist inactive, M5 PAM inactive and CHRM5 antagonist inactive.
For COC(=O)c1ccccc1NC(=O)N1CCN(C/C=C/c2ccccc2)CC1 the results were CHRM1 antagonist inactive, CHRM1 PAM inactive, M5 ag inactive, CHRM1 agonist inactive, M5 PAM inactive and CHRM5 antagonist inactive.
`C=CCn1c(SCCN2CCCCC2)nc2c1c(=O)[nH]c(=O)n2C` gave CHRM1 antagonist 28.4, CHRM1 PAM inactive, M5 ag inactive, CHRM1 agonist inactive, M5 PAM inactive and CHRM5 antagonist inactive.
Screening COc1ccc(N2C(=O)CSC2c2cccc(OC)c2OC)cc1 (stereo unspecified) returned CHRM1 antagonist inactive, CHRM1 PAM inactive, M5 ag inactive, CHRM1 agonist inactive, M5 PAM inactive and CHRM5 antagonist inactive.
`CSC1=NSC2=NC(=O)/C(=C/c3coc4ccccc4c3=O)C(=N)N12` gave CHRM1 antagonist 56, CHRM1 PAM inactive, M5 ag 45, CHRM1 agonist 78, M5 PAM inactive and CHRM5 antagonist 41.
For C[C@H](CO)N1C[C@H](C)[C@@H](CN(C)S(=O)(=O)c2ccccc2)Oc2ccc(NC(=O)C3CCCCC3)cc2C1=O the results were CHRM1 antagonist inactive, CHRM1 PAM inactive, M5 ag inactive, CHRM1 agonist inactive, M5 PAM inactive and CHRM5 antagonist inactive.
`COc1ccccc1C(CNC(=O)COc1ccccc1C)N1CCCC1` (stereo unspecified) gave CHRM1 antagonist 59, CHRM1 PAM inactive, M5 ag inactive, CHRM1 agonist inactive, M5 PAM inactive and CHRM5 antagonist inactive.

Bioassay records from PubChem BioAssay.
